Results published in the RNAGym collection of RNA variant scans (doi:10.1002/anie.201605470).

B1: Osa-1-4 twister ribozyme (parent)
chain: CCGCCUAACACUGCCAAUGCCGGUCCCAAGCCCGGAUAAAAGUGGAGGGGGCGG

Variants of: B1
Experiment: self-cleavage, relative activity (ratio to wild type); higher = more cleavage; co-transcriptional
Summary of the method: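 In vitro transcription at 37 °C for 2 h allowed the twister ribozyme to cleave itself as it was made. Its 54-nucleotide Oryza sativa template had been synthesised with 97 % wild-type base and 1 % of each other base at the 48 positions downstream of the cleavage site. A template-switching oligonucleotide was used for reverse transcription, followed by PCR amplification and deep sequencing. Whether reads carried upstream sequence set the cleavage status, and relative activity is the fraction cleaved normalised to wild type.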

Variant	self-cleavage
C9A G47C	0.03
C9A G47A	0.05
C9A G47U	0.03
A8G U24G	0.03
A8G U24A	0.12
A8G U24C	0.1
C9G G22U	0.14
C9G G22C	0.05
C9G G22A	0.15
C9G G13U	0.03
C9G G13A	0.06
C9G G13C	0.03
A8G C20U	0.58
A8G C20A	0.49
A8G C20G	0.09
C9A G48U	0.02
C9A G48C	0.02
C9A G48A	0.02
A8G C9G	0.2
A8G C9U	0.1
A8G C9A	0.13
A8G G42U	0.04
A8G G42A	0.14
A8G G42C	0.12

Variant	self-cleavage
A8C G51A	0.06
A8C G51C	0.03
A8C G51U	0.05
C9A G19A	0.1
C9A G19U	0.07
C9A G19C	0.04
A8U U18G	0.56
A8U U18A	0.39
A8U U18C	0.26
A8G G23U	0.06
A8G G23A	0.13
A8G G23C	0.05
A8G G48C	0.05
A8G G48U	0.04
A8G G48A	0.06
C9A G42U	0.03
C9A G42A	0.09
C9A G42C	0.04
C9A G51A	0.13
C9A G51C	0.02
C9A G51U	0.05
A8U C26U	0.12
A8U C26G	0.05
A8U C26A	0.03

Variant	self-cleavage
A8U C20A	0.48
A8U C20U	0.41
A8U C20G	0.06
A8G	0.71
A8U	0.49
C9A G34C	0.08
C9A G34A	0.19
C9A G34U	0.11
A8U C9A	0.09
A8U C9G	0.11
A8U C9U	0.09
A8G G44U	0.45
A8G G44C	0.35
A8G G44A	0.39
C9A U18A	0.47
C9A U18G	0.31
C9A U18C	0.19
A8U C14G	0.05
A8U C14A	0.04
A8U C14U	0.1
C9G G23A	0.24
A8U C32A	0.03
A8U C32U	0.06
A8U C32G	0.07

Variant	self-cleavage
A8C G54C	0.06
A8C G54A	0.09
A8C G54U	0.11
A8G U18C	0.39
A8G U18G	0.49
A8G U18A	0.57
A8U G54C	0.13
A8U G54A	0.17
A8U G54U	0.32
A8G G13U	0.03
A8G G13A	0.1
A8G G13C	0.03
C9A U43C	0.07
C9A U43G	0.14
C9A U43A	0.37
A8G G50C	0.27
A8G G50U	0.43
A8G G50A	0.53
A8G U43G	0.15
A8G U43C	0.14
A8G U43A	0.23
A8U G51C	0.04
A8U G51U	0.08
A8U G51A	0.14

Variant	self-cleavage
A8C U18A	0.07
A8C U18C	0.08
A8C U18G	0.17
A8U G48C	0.05
A8U G48A	0.05
A8U G48U	0.04
C9A G44U	0.63
C9A G44C	0.5
C9A G44A	0.47
C9A G50A	0.13
C9A G50C	0.38
C9A G50U	0.5
A8U G44C	0.09
A8U G44A	0.27
A8U G44U	0.13
A8G G51A	0.22
A8G G51U	0.11
A8G G51C	0.08
A8U C25A	0.07
A8U C25U	0.11
A8U C25G	0.05
A8U G13U	0.02
A8U G13A	0.05
A8U G13C	0.03

Variant	self-cleavage
A8G C15A	0.12
A8G C15G	0.29
A8G C15U	0.13
C9A G54A	0.43
C9A G54U	0.36
C9A G54C	0.34
A8U G50U	0.35
A8U G50A	0.26
A8U G50C	0.24
A8G C26G	0.27
A8G C26U	0.18
A8G C26A	0.04
A8G G47C	0.07
A8G G47A	0.11
A8G G47U	0.1
C9A G49A	0.04
C9A G49U	0.03
C9A G49C	0.02
A8C G44C	0.07
A8C G44U	0.08
A8C G44A	0.07
A8C U37G	0.1
A8C U37C	0.07
A8C U37A	0.06

Variant	self-cleavage
A8C G48A	0.02
A8C G48C	0.02
A8C G48U	0.03
A8G G53C	0.08
A8G G53A	0.16
A8G G53U	0.11
A8G C25U	0.16
A8G C25A	0.08
A8G C25G	0.08
A8U C52U	0.57
A8U C52A	0.25
A8U C52G	0.49
C9A G23A	0.06
C9A G23C	0.01
C9A G23U	0.02
A8G G54U	0.32
A8G G54C	0.21
A8G G54A	0.27
A8G C21G	0.09
A8G C21U	0.38
A8G C21A	0.14
A8G C31G	0.08
A8G C31A	0.03
A8G C31U	0.1

Variant	self-cleavage
A8C G42U	0.04
A8C G42C	0.04
C9A G30U	0.01
C9A G30C	0.02
C9A G30A	0.02
A8G C11A	0.15
A8G C11U	0.19
A8G C11G	0.17
A8U G30A	0.02
A8U G30C	0.03
A8U G30U	0.02
A8G G19C	0.07
A8G G19U	0.1
A8G G19A	0.15
A8U C11G	0.08
A8U C11A	0.08
A8U C11U	0.11
C9A G45C	0.01
C9A G45U	0.03
C9A G45A	0.04
A8U G47C	0.05
A8U G47U	0.05
A8U G47A	0.06
C9A G13C	0.03

Variant	self-cleavage
C9A G13U	0.04
C9A G13A	0.02
A8G C33G	0.07
A8G C33U	0.21
A8G C33A	0.1
A8U C15U	0.08
A8U C15A	0.08
A8U C15G	0.15
A8U C33U	0.09
A8U C33G	0.04
A8U C33A	0.05
A8U G19A	0.08
A8U G19C	0.03
A8U G19U	0.05
A8G C32U	0.07
A8G C32G	0.13
A8G C32A	0.05
C9G G19A	0.2
C9G G19C	0.06
C9G G19U	0.11
A8C G49A	0.02
A8C G49C	0.02
A8C G49U	0.03
A8U C21G	0.07

Variant	self-cleavage
A8U C21A	0.08
A8U C21U	0.28
A8U G49U	0.05
A8U G49C	0.04
A8U G49A	0.05
A8U C27U	0.07
A8U C27A	0.06
A8U C27G	0.05
A8U U43G	0.08
A8U U43C	0.08
A8U U43A	0.09
A8U G22A	0.12
A8U G22U	0.08
A8U G22C	0.03
A8G G22A	0.2
A8G G22C	0.07
A8G G22U	0.15
A8C U12G	0.16
A8C U12C	0.07
A8C U12A	0.06
A8U G34C	0.09
A8U G34U	0.1
A8U G34A	0.13
A8U U24A	0.03

Variant	self-cleavage
A8U U24C	0.05
A8U U24G	0.02
A8U U12A	0.1
A8U U12C	0.06
A8U U12G	0.07
A8C G47U	0.04
A8C G47A	0.04
A8C G47C	0.03
A8G C52G	0.58
A8G C52U	0.73
A8G C52A	0.44
A8C U24A	0.03
A8C U24C	0.08
A8C U24G	0.01
A8G C27U	0.11
A8G C27G	0.11
A8G C27A	0.14
A8U G45C	0.04
A8U G45A	0.05
A8U G45U	0.08
C9A U12A	0.16
C9A U12G	0.08
C9A U12C	0.1
A8C G53C	0.02

Variant	self-cleavage
A8C G53U	0.06
A8C G53A	0.07
A8C G50U	0.08
A8C G50C	0.08
A8C G50A	0.06
A8U G23C	0.04
A8U G23U	0.03
A8U G23A	0.08
A8G C14G	0.1
A8G C14A	0.07
A8G C14U	0.14
A8G U12A	0.16
A8G U12C	0.12
A8G U12G	0.15
A8G G30A	0.06
A8G G30U	0.04
A8G G30C	0.07
C9G	0.93
C9A	0.48
A8G G45A	0.09
A8G G45C	0.05
A8G G45U	0.14
A8U G42U	0.03
A8U G42C	0.06

Variant	self-cleavage
A8U G42A	0.1
A8U G53A	0.12
A8U G53C	0.05
A8U G53U	0.1
A8U G35C	0.08
A8U G35A	0.27
A8U G35U	0.18
A8G G49C	0.05
A8G G49U	0.06
A8G G49A	0.08
A8U U37G	0.54
A8U U37C	0.36
A8U U37A	0.31
C9A U24C	0.07
C9A U24A	0.04
C9A U24G	0.07
C9A U37G	0.53
C9A U37A	0.28
C9A U37C	0.53
A8G G35A	0.4
A8G G35U	0.35
A8G G35C	0.16
C9A G22U	0.12
C9A G22A	0.34

Variant	self-cleavage
C9A G22C	0.03
A8G U37A	0.56
A8G U37G	0.75
A8G U37C	0.68
A8C U43C	0.08
A8C U43G	0.08
A8C U43A	0.08
A8U C31A	0.03
A8U C31U	0.06
A8U C31G	0.05
A8C G45A	0.04
A8C G45C	0.02
A8C G45U	0.04
C9A G35A	0.24
C9A G35C	0.11
C9A G35U	0.32
C9A G53A	0.29
C9A G53C	0.03
C9A G53U	0.09
A8G G34C	0.13
A8G G34A	0.27
A8G G34U	0.16
